Test results reported in ChEMBL document CHEMBL3045505, “Antifungal activity of strawberry fruit volatile compounds against Colletotrichum acutatum” (2007).
Calls of active or inactive are those of the source. No cut-off for these calls is given here.

Key:
Colletotrichum acutatum [1] = experiment: Antifungal activity against Colletotrichum acutatum assessed as inhibition of microcyclic conidiation at 25 degC measured after 4 to 24 hr; assay type: functional
Method in brief: (§1)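 C. acutatum CECT 20240 conidia (PDA, 25 °C, continuous light, 7 days) as a 100 µL droplet of 5 × 10^5 conidia mL-1 on Parafilm-covered slides in sealed Petri dishes. Volatile applied to filter paper in the vapour phase at ≥4 doses, 0.13–1351.35 µL L-1, with water control. Incubated at 25 °C and scored microscopically at 4 and 24 h. Five dishes per dose, experiment run twice.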

Colletotrichum acutatum [2] = experiment: Antifungal activity against Colletotrichum acutatum assessed as inhibition of mycelial growth at 25 degC measured after 8 days; assay type: functional
Method in brief: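 A 5 mm PDA mycelial disc was placed in a sealed 74 mL dish holding 20 mL PDA. Volatile on filter paper under the lid at ≥6 doses, 33.78–1351.35 µL L-1, with extra doses for some compounds; water control. Colony diameter read after 8 days at 25 °C; five dishes per dose, run twice. MID, ID95 and ID50 from probit regression on log dose.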

Colletotrichum acutatum [3] = experiment: Antifungal activity against Colletotrichum acutatum assessed as inhibition of appressorium pigmentation at 25 degC measured after 4 to 24 hr; assay type: functional; method in brief: as §1
Colletotrichum acutatum [4] = experiment: Antifungal activity against Colletotrichum acutatum assessed as inhibition of appressorium formation at 25 degC measured after 4 to 24 hr; assay type: functional; method in brief: as §1
Colletotrichum acutatum [5] = experiment: Antifungal activity against Colletotrichum acutatum assessed as inhibition of pore appressorial formation at 25 degC measured after 4 to 24 hr; assay type: functional; method in brief: as §1
Colletotrichum acutatum [6] = experiment: Antifungal activity against Colletotrichum acutatum assessed as inhibition of germination at 25 degC measured after 4 to 24 hr; assay type: functional; method in brief: as §1
Colletotrichum acutatum [7] = experiment: Antifungal activity against Colletotrichum acutatum assessed as disruption of plasma membrane at 33.78 ul/L by transmission electrol microscopy; assay type: functional, organism-based
Colletotrichum acutatum [8] = experiment: Antifungal activity against Colletotrichum acutatum inoculated in strawberry fruits assessed as fruit damaging at 4 ul/L measured after 7 days; assay type: functional, organism-based
Method in brief: (§2)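 Strawberry fruits (cv. Camarosa) at commercial maturity inoculated with 10^6 conidia mL-1. Filter paper carrying 4, 5, 10, 20 or 50 µL L-1 volatile placed next to the fruit; inoculated untreated fruit as control. Kept at 25 °C under continuous light; damage rated at 7 days (0 = intact, 1 = covered with mycelia). Eight replicates, mean ± SE.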

Colletotrichum acutatum [9] = experiment: Antifungal activity against Colletotrichum acutatum inoculated in strawberry fruits assessed as fruit damaging at >=20 ul/L measured after 7 days; assay type: functional; method in brief: as §2
Colletotrichum acutatum [10] = experiment: Antifungal activity against Colletotrichum acutatum inoculated in strawberry fruits assessed as fruit damaging at 10 ul/L measured after 7 days; assay type: functional; method in brief: as §2
Colletotrichum acutatum [11] = experiment: Antifungal activity against Colletotrichum acutatum inoculated in strawberry fruits assessed as fruit damaging at 5 ul/L measured after 7 days; assay type: functional, organism-based; method in brief: as §2
Colletotrichum acutatum [12] = experiment: Antifungal activity against Colletotrichum acutatum assessed as disruption of cell wall at 33.78 ul/L by transmission electrol microscopy; assay type: functional, organism-based
Colletotrichum acutatum [13] = experiment: Antifungal activity against Colletotrichum acutatum assessed as high disorganization of cell components at 33.78 ul/L by transmission electrol microscopy; assay type: functional, organism-based

Row | SMILES | MID (Colletotrichum acutatum [1]) [uL/L] | ID50 (Colletotrichum acutatum [2]) [uL/L] | ID95 (Colletotrichum acutatum [2]) [uL/L] | MID (Colletotrichum acutatum [2]) [uL/L] | MID (Colletotrichum acutatum [3]) [uL/L] | MID (Colletotrichum acutatum [4]) [uL/L] | MID (Colletotrichum acutatum [5]) [uL/L] | MID (Colletotrichum acutatum [6]) [uL/L] | Activity (Colletotrichum acutatum [7]) | Activity (Colletotrichum acutatum [8]) | Activity (Colletotrichum acutatum [9]) [%] | Activity (Colletotrichum acutatum [10]) [%] | Activity (Colletotrichum acutatum [11]) | Activity (Colletotrichum acutatum [12]) | Activity (Colletotrichum acutatum [13])
1 | CCC/C=C/CO | 135.13 | 151.76 | 253.78 | 268.92 | 33.78 | 33.78 | 33.78 | 135.13 | – | – | – | – | – | – | –
2 | CCC/C=C/C=O | 6.76 | 26.89 | 32.97 | 33.65 | 1.35 | 6.76 | 1.35 | 6.76 | Active | inactive | 100 | 87.5 | inactive | Active | Active
3 | CCC/C=C/COC(C)=O | 337.84 | 221.62 | 584.86 | 651.35 | 135.13 | 337.84 | 135.13 | 337.84 | – | – | – | – | – | – | –
4 | CCCCCCO [1-HEXANOL] | 337.84 | 151.35 | 255.14 | 270.27 | 33.78 | 337.84 | 33.78 | 337.84 | – | – | – | – | – | – | –
5 | CC/C=C\CCOC(C)=O [(Z)-hex-3-en-1-yl acetate] | 337.84 | 503.11 | 2063.11 | 2476.35 | 135.13 | 337.84 | 135.13 | 337.84 | – | – | – | – | – | – | –
6 | CC/C=C\CCO [CIS-3-HEXENOL] | 337.84 | 230.14 | 595 | 640.54 | 135.13 | 337.84 | 135.13 | 337.84 | – | – | – | – | – | – | –
7 | CCCCCC=O [HEXANAL] | 33.78 | 151.35 | 256.49 | 272.16 | 6.76 | 33.78 | 6.76 | 33.78 | – | – | – | – | – | – | –
8 | CCCCCCOC(C)=O [HEXYL ACETATE] | 1351.35 | 718.65 | 5100.41 | 6441.89 | 337.84 | 1351.35 | 337.84 | 1351.35 | – | – | – | – | – | – | –
